From PubChem
In the library only some 6.8% were active in any assay of this set; here they are far more common.
AI-2 QS mod: Vibrio harveyi AI-2 quorum sensing modulators, primary screen, JMH597 strain, luminescence/OD600 ratio. Vibrio harveyi JMH597 AI-2 luminescence/OD600 ratio, 9 h; hits give low values; strain lacks LuxN and CqsS sensors; 0 = neutral-control median. activity change, % at 7.5 µM. actives 0.4% (n = 300,000); in the data active = activity change below about -75%, passing the limit was not always enough; inconclusive = no clear call, values can overlap the other calls;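 also: luminescence divided by OD600 gain over 9 h not by final OD600 alone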
HSF1 inhib: HSF1 inhibitors in luciferase reporter cells, primary screen, cell-based, NIH3T3, luminescence; activity change, negative = inhibition, % at 7.5 µM (by protocol); actives 0.77% (n = 300,000); NIH3T3-HGL HSE-luciferase, MG132-induced, luminescence 8 h; hits give low values; AID 2098, 2009;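 active = more than half of replicate wells show activity change below -50%, luminescence cut by over half; inconclusive = some wells, but at most half, below -50%; inactive = no replicate well below -50%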;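 also: luciferase reports HSF-1 transcriptional activity via heat shock element; 0% = median of DMSO wells and -100% = zero luminescence signal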
PHOSPHO1 inh: PubChem AID 1565; Phosphoethanolamine/phosphocholine phosphatase (Homo sapiens), Q8TCT1; recombinant PHOSPHO1, absorbance phosphatase assay; inhibition, % at 13.3 µM; actives 1.1% (n = 290,000); in the data active = inhibition above about 60%
Target sequence (Q8TCT1 whole entry, looked up): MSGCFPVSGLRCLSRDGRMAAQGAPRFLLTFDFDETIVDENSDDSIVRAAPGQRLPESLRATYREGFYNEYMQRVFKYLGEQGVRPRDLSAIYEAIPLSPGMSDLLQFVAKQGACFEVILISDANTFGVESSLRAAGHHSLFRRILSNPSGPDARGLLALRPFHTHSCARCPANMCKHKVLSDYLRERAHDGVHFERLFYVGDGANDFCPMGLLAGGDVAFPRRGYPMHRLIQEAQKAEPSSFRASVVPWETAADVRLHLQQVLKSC
HSF-1 act: HSF-1 activators, primary screen, NIH3T3-HGL cells, MG132 stress, luminescence, single point; actives 1.7% (n = 300,000); activation, % at 9 µM; AID 504408, 2011; NIH3T3-HGL HSF-1 luciferase reporter, 8 h; 100% = twice DMSO control signal;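 active = mean replicate activation of at least 50% with a set share of replicates each reaching 50%; inconclusive = only one of those two conditions met; inactive = mean below 50% and too few replicates reaching it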;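 also: 0% = median of the neutral control wells and 100% = twice that signal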
core dimer inh: inhibitors of HCV core protein dimerization, primary screen, biochemical, TR-FRET, high-throughput; TR-FRET GST/Flag-core106 dimerization, 1536-well; inhibition, % at 5 µM; actives 0.33% (n = 300,000); AID 1899, 2009;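 active = inhibition above the mean of all tested compounds plus 3 SD, set per screening campaign, cut at about 45% in these data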
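System: GST/Flag-tagged HCV core106 proteins. Incubation: compound-protein-antibody incubation 4 h at 22.5 °C. Technique: HTRF with 340 nm excitation, 617/671 nm emission. Medium: KF-containing HEPES buffer, pH 7.45, DTT, CHAPS, BSA. Read-out: inhibition (%) from 671 over 617 nm ratio. Also added: Eu(K)-anti-GST 90 ng/mL plus XL665-anti-Flag 1 µg/mL.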
ALR H2O2 inh: inhibitors of human ALR sulfhydryl oxidase, primary screen, biochemical, H2O2 detection, HRP-luminol luminescence, single point | actives 3.8% (n = 290,000) | purified ALR, DTT oxidation | AID 485317, 2010 | inhibition, % (no concentration beside the values) | FAD-linked sulfhydryl oxidase ALR (Homo sapiens), P55789;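 active = mean replicate inhibition above about 79%, with every replicate also reaching it, limit read from the data; inconclusive = only one of the two criteria met; inactive = mean below limit and not every replicate reaching it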
Target sequence (P55789 whole entry, looked up): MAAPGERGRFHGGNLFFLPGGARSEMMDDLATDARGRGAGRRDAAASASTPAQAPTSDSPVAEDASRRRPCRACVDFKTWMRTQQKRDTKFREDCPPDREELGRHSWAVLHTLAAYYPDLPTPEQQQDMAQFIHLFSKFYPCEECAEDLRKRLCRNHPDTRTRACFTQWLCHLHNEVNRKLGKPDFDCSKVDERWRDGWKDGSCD
* = called active by the depositor; ? = inconclusive; nt = no result shown.

SMILES | AI-2 QS mod | HSF1 inhib | PHOSPHO1 inh | HSF-1 act | core dimer inh | ALR H2O2 inh
C=C(C=O)CC1CC(O)[C@]2(C)OC3CC4OC5C[C@]6(C)O[C@]7(C)CCC8OC9C[C@]%10(C)OC%11C(C)=CC(=O)OC%11CC%10OC9C[C@@H](C)C8OC7CC6O[C@]5(C)CC5OC5C4OC3CC2O1 (stereo partly drawn) | 20 | ? | 35 | -47 | 49* | 1
COc1cc(/C=C/[N+](=O)[O-])ccc1O | ? | 234 | -14 | 274* | -7 | 43
Nc1ccc2c(c1)Cc1ccccc1-2 | 21 | 1 | 7 | -10 | -14 | 99*
Cn1nc(N)c2c1N=P(N1CCOCC1)(N1CCOCC1)N=C2c1ccccc1 | 22 | -9 | 6 | 8 | -5 | 12
Nc1ccc(N=Nc2ccccc2)cc1 | 13 | 5 | 16 | 6 | -12 | 98*
N/C(=N\[N+](=O)[O-])N/N=C/c1ccc(O)cc1 | 6 | -9 | -14 | -5 | -3 | 97*
Cc1cc(Br)ccc1N1C(=O)CC(=O)NC1=O | 13 | -4 | -2 | -5 | 0 | 85*
Cc1ccc(Cn2cc(C=O)c(-c3ccc(C)cc3)n2)cc1 | 12 | 38 | 6 | 24 | 4 | 90*
CN(C)P1(N(C)C)=Nc2c(c(N)nn2C)C(c2ccccc2)=N1 | 17 | -4 | -7 | 5 | 4 | 86*
N[C@@H](Cc1c[nH]c2ccccc12)c1nnc(SCc2ccccc2)o1 | -7 | -1 | 22 | 5 | -6 | nt
Cc1ccc(-n2nc(C)c3c2NC(=O)CSC3c2ccc3c(c2)OCO3)cc1 (stereo not drawn) | 3 | -63* | 7 | -68 | 21 | -4
CC(=O)c1ccc2c(c1)C1C(Cl)C(Sc3ccccc3[N+](=O)[O-])CC1C(C(=O)O)N2 (stereo not drawn) | nt | nt | -16 | nt | -2 | 95*
CCN(CC)C(=O)c1ccc(NC(=O)CN2CCc3cc(OC)c(OC)cc3C2)cc1 | 15 | -4 | -25 | -22 | 1 | 0
C[N+]1(CC2COC(c3ccco3)O2)CCCCC1 (stereo not drawn) | 9 | -66* | 11 | -75 | 0 | -2
COC(=O)C1=C(c2ccc(F)cc2F)C[C@@H]2CC[C@H]1N2C(=O)N1CCC(O)CC1 | nt | nt | nt | nt | nt | -4
C=C(C)CSc1nnc([C@@H](N)Cc2c[nH]c3ccccc23)o1 | 16 | 10 | 89* | 8 | -2 | 1
CCN(CC)c1ccc(/C=C/[N+](=O)[O-])cc1 | -3 | 34 | 17 | ? | 0 | 99*
CCN(CC)c1ccccc1 | nt | nt | nt | nt | nt | -3
Nc1cc(Cl)c2nonc2c1[N+](=O)[O-] | nt | nt | -7 | nt | 1 | 97*
C=C(CO)CC1CC(O)[C@]2(C)OC3CC4OC5C[C@]6(C)O[C@]7(C)CCC8OC9C[C@]%10(C)OC%11C(C)=CC(=O)OC%11CC%10OC9C[C@@H](C)C8OC7CC6O[C@]5(C)C/C=C\C4OC3CC2O1 (stereo partly drawn) | 12 | 1 | 35 | nt | -3 | nt
C=C1C(=O)O[C@@H]2C[C@@H](C)[C@@H]3C=CC(=O)[C@@]3(C)[C@@H](O)[C@H]12 | -6 | -92* | 13 | -93 | 4 | 56
C[C@]12C[C@@H](O)[C@H](O)CC1=CCC1C2CC[C@@]2(C)C1CC[C@@H]2O (stereo partly drawn) | nt | nt | nt | nt | nt | -5
COc1ccc(C2SCC(=O)Nc3c2c(C)nn3-c2ccccc2)cc1 (stereo not drawn) | 22 | -8 | 15 | -11 | 3 | nt
COc1ccccc1Cn1c(SCC(=O)C(C)(C)C)nc2cc(C(=O)N3CCC4(CC3)OCCO4)ccc2c1=O | 21 | 7 | -8 | 7 | -6 | -40
Cc1cc(O)c2c(c1)C(=O)C13C(=C2O)C(=O)[C@H]2[C@@H](O)[C@@H]1[C@H]1[C@H](O)[C@@H]3C(=O)C3=C(O)c4c(O)cc(C)cc4C(=O)C312 (stereo partly drawn) | nt | nt | nt | nt | -9 | nt
COc1ccc(-c2cc(=Nc3ccccc3)c3cc(C)ccc3o2)cc1 | 1 | 18 | -9 | 66* | -3 | -3
